For 38 sequences, folding enthalpy and Tm results are on record in the array DNA melting data of Ke et al. (doi:10.1101/2024.01.08.574731).

The nature of data set [1]: folding enthalpy; higher = less favourable; fluorescence melt of hairpins on a sequencing array, two-state fit. Conditions: sodium 0.088 M. A digest of the protocol: (§1)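 Cy3 fluorescence of library hairpins on a sequenced MiSeq flow cell, with annealed Cy3 and quencher oligos, was imaged in 50 mM Na-HEPES pH 8.0, 25 mM NaCl in 2.5 °C steps up to 60 °C. Signals were normalised to pre-quench Cy3 and to control variants. Melting temperature and folding enthalpy came from bootstrapped two-state fits, inverse-variance combined over four replicates. Fitted temperatures were raised by 9.35 °C to match UV melts.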

The nature of data set [2]: melting temperature; fluorescence melt of hairpins on a sequencing array, two-state fit, raised by 9.35 °C to match UV melts. As to conditions: sodium 0.088 M. The procedure, abridged: as §1

For GATCGTTTTAACGATC ((((((....)))))), in data set [1], the folding enthalpy was -42.2 kcal/mol. For the same sequence, the Tm in data set [2] was 60.8 °C.

As to GATCTAAAATTAGATC ((((((....)))))), the folding enthalpy in data set [1] was -29.9 kcal/mol. Moreover, the Tm in data set [2] was determined as 35.7 °C.

Take GATCTAAAGCTAGATC ((((((....)))))): in data set [1], the folding enthalpy is -18.3 kcal/mol. The Tm in data set [2] is 35.4 °C.

As for GATCTAAATATAGATC ((((((....)))))), the folding enthalpy in data set [1] is -25.9 kcal/mol. Moreover, the Tm in data set [2] worked out at 35.7 °C.

For GATCTAAATTTAGATC ((((((....)))))), the folding enthalpy in data set [1] was -32.3 kcal/mol. Besides, in data set [2], the Tm came out at 44.3 °C.

On to GATCTAACGGTAGATC ((((((....)))))), for which the folding enthalpy in data set [1] is -38.4 kcal/mol. Besides, the Tm in data set [2] came out at 40.5 °C.

Regarding GATCTAACTATAGATC ((((((....)))))), the folding enthalpy in data set [1] was -29.3 kcal/mol. Also, the Tm in data set [2] turned out to be 37.5 °C.

Regarding GATCTAACTTAGATC ((((((...)))))), the folding enthalpy in data set [1] is -29.3 kcal/mol. Moreover, the Tm in data set [2] was determined as 37.3 °C.

As for GATCTAAGAGTAGATC ((((((....)))))), the folding enthalpy in data set [1] was -14.9 kcal/mol. In addition, in data set [2], the Tm was 37.1 °C.

GATCTAAGGGTAGATC ((((((....)))))): in data set [1], the folding enthalpy was -25.1 kcal/mol. Further, the Tm in data set [2] is 35.3 °C.

With GATCTAATAATAGATC ((((((....)))))), the folding enthalpy in data set [1] was -22 kcal/mol. In addition, in data set [2], the Tm came out at 35.5 °C.

Take GATCTAATAGTAGATC ((((((....)))))): the folding enthalpy in data set [1] is -29.4 kcal/mol. In addition, the Tm in data set [2] was 33.7 °C.

For the sequence GATCTAATATTAGATC ((((((....)))))), in data set [1], the folding enthalpy was -40.3 kcal/mol. For the same sequence, the Tm in data set [2] was found to be 43.2 °C.

GATCTAATGATAGATC ((((((....)))))): in data set [1], the folding enthalpy was -20.4 kcal/mol. The Tm in data set [2] was 36.2 °C.

Take GATCTAATGCTAGATC ((((((....)))))): the folding enthalpy in data set [1] was -29.5 kcal/mol. For the same sequence, in data set [2], the Tm came to 36.5 °C.

On to GATCTAATTGTAGATC ((((((....)))))), for which the folding enthalpy in data set [1] is -33 kcal/mol. In addition, the Tm in data set [2] worked out at 38.8 °C.

In the case of GATCTACAATAGATC ((((((...)))))), the folding enthalpy in data set [1] is -18.8 kcal/mol. For the same sequence, the Tm in data set [2] came to 36.7 °C.

On to GATCTACAGATAGATC ((((((....)))))), for which the folding enthalpy in data set [1] was -26.6 kcal/mol. Moreover, in data set [2], the Tm was 37.3 °C.

In the case of GATCTACCATTAGATC ((((((....)))))), the folding enthalpy in data set [1] is -33.2 kcal/mol. Besides, the Tm in data set [2] worked out at 37.9 °C.

For GATCTACCTATAGATC ((((((....)))))), the folding enthalpy in data set [1] was -35 kcal/mol. In data set [2], the Tm turned out to be 40.5 °C.

As to GATCTACCTGTAGATC ((((((....)))))), in data set [1], the folding enthalpy is -39.4 kcal/mol. In addition, the Tm in data set [2] was found to be 52.8 °C.

In the case of GATCTACCTTAGATC ((((((...)))))), the folding enthalpy in data set [1] was -32 kcal/mol. Besides, the Tm in data set [2] was 39.1 °C.

As for GATCTACGAATAGATC ((((((....)))))), the folding enthalpy in data set [1] is -24 kcal/mol. Also, in data set [2], the Tm turned out to be 36.4 °C.

In the case of GATCTACGATAGATC ((((((...)))))), the folding enthalpy in data set [1] is -19.9 kcal/mol. In addition, the Tm in data set [2] was 35.4 °C.

For GATCTACGATTAGATC ((((((....)))))), in data set [1], the folding enthalpy is -27.4 kcal/mol. Also, the Tm in data set [2] turned out to be 34.9 °C.

In the case of GATCTACGCCTAGATC ((((((....)))))), in data set [1], the folding enthalpy is -33.8 kcal/mol. In data set [2], the Tm was 42.6 °C.

For the sequence GATCTACGCTTAGATC ((((((....)))))), in data set [1], the folding enthalpy was -35.4 kcal/mol. Further, the Tm in data set [2] was 43.4 °C.

For GATCTACGGATAGATC ((((((....)))))), the folding enthalpy in data set [1] was -23.4 kcal/mol. Moreover, the Tm in data set [2] came to 37.8 °C.

Consider GATCTACTAATAGATC ((((((....)))))), for which the folding enthalpy in data set [1] was -27.3 kcal/mol. Besides, the Tm in data set [2] was 38.9 °C.

In the case of GATCTACTATAGATC ((((((...)))))), the folding enthalpy in data set [1] is -25.1 kcal/mol. The Tm in data set [2] was 40.5 °C.

As for GATCTACTCGTAGATC ((((((....)))))), the folding enthalpy in data set [1] was -50.1 kcal/mol. The Tm in data set [2] came out at 53.8 °C.

Turning to GATCTACTCTTAGATC ((((((....)))))), the folding enthalpy in data set [1] was -29.7 kcal/mol. Also, the Tm in data set [2] turned out to be 41.1 °C.

Take GATCTACTGGTAGATC ((((((....)))))): the folding enthalpy in data set [1] was -43.6 kcal/mol. Besides, the Tm in data set [2] was determined as 52.8 °C.

Consider GATCTACTTATAGATC ((((((....)))))), for which, in data set [1], the folding enthalpy was -29.4 kcal/mol. Moreover, the Tm in data set [2] turned out to be 43 °C.

In the case of GATCTACTTGTAGATC ((((((....)))))), the folding enthalpy in data set [1] is -41.1 kcal/mol. Also, the Tm in data set [2] was found to be 56.2 °C.

Take GATCTACTTTTAGATC ((((((....)))))): the folding enthalpy in data set [1] was -33.1 kcal/mol. The Tm in data set [2] worked out at 39.8 °C.

As for GATCTAGAATAGATC ((((((...)))))), in data set [1], the folding enthalpy is -37.4 kcal/mol. Besides, the Tm in data set [2] is 49.9 °C.

As for GATCTAGACCTAGATC ((((((....)))))), in data set [1], the folding enthalpy was -32.8 kcal/mol. In data set [2], the Tm came to 47.2 °C.
